CHOP inhibitor: inhibitors of CHOP promoter induction, primary screen, cell-based, unfolded protein response, luciferase reporter | CHO-K1 CHOP-promoter luciferase, tunicamycin-induced, 15-18 h | inhibition, % at 10 µM | 220,000 compounds, 3.8% hits | AID 2732, 2010;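 active means compounds that reduced the stress-induced luciferase reporter signal by more than about 70% of percent inhibition, limit read from the data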;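 further: 0% = tunicamycin plus vehicle and 100% = wells without tunicamycin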
UPR XBP1 act: activators of adaptive XBP1 UPR arm, primary screen, cell-based, CHO-XBP1 luciferase reporter, luminescence, uHTS; IRE1-XBP1 UPR activation; percent of tunicamycin response, DMSO as zero; activation, % at 20 µM; 330,000 compounds, 0.33% hits; AID 463104, 2010;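 active means versus positive control, 20 µM dose yields 30% or more activation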;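 further: 100% = tunicamycin at 10 µg/mL and 0% = DMSO only wells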
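Test system: CHO-XBP1 luciferase reporter cells | Buffer or medium: Serum-containing F12 medium, 10% FBS | Schedule: 6 h compound exposure at 37 °C, 5% CO2 | Detection: Steady-Glo luciferase glow luminescence, 10 min after reagent addition | Read-out basis: Activation, % of tunicamycin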
CHOP UPR activ: activators of apoptotic CHOP UPR arm, primary screen, cell-based, CHO-CHOP luciferase reporter, luminescence, uHTS; activation, % at 10 µM; 330,000 compounds, 0.34% hits; UPR activation; percent of tunicamycin response over DMSO baseline; AID 449763, 2010;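 active means at 10 µM dose, activation of 40% or more, normalized to positive control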;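 further: 100% = tunicamycin at 10 µg/mL and 0% = DMSO alone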
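Assay system: CHO-CHOP cells, stable luciferase reporter of PERK-eIF2a-CHOP signalling / Buffer or medium: F12 plus 10% serum / Compound dosing: one dose, 10 µM in 0.5% DMSO / Times: 6 h compound treatment, 37 °C / Technique: luciferase luminescence / Read-out: % reporter activation, DMSO baseline versus tunicamycin full activation / Benchmarks: tunicamycin and DMSO controls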
TLR4 MyD88 comp: inhibitors of TLR4-MyD88 association in cells, primary screen, cell-based, HeLa CL3-4, BLA complementation, FRET ratio; Toll-like receptor 4 (Homo sapiens) + Myeloid differentiation primary response protein …; HeLa CL3-4 TLR4/MyD88 BLA complementation; inhibition, % at 8.4 µM; 200,000 compounds, 0.18% hits; in the data active means inhibition above about 25%;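 further: 0% = vehicle and 100% = reference inhibitor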
TLR9-MyD88 inh: inhibitors of TLR9-MyD88 association in cells, primary screen, cell-based, CHO, BLA complementation, fluorescence | Toll-like receptor 9 (Homo sapiens) + Myeloid differentiation primary response protein … | CCF4 FRET ratio | inhibition, % at 4.98 µM | 340,000 compounds, 0.21% hits;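 active means inhibition above the mean over all tested compounds plus 3 SD, cut at about 21% in these data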;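 further: 0% = DMSO only wells and 100% = clavulanate BLA inhibitor control wells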
Target sequence (Q99836 whole entry, looked up): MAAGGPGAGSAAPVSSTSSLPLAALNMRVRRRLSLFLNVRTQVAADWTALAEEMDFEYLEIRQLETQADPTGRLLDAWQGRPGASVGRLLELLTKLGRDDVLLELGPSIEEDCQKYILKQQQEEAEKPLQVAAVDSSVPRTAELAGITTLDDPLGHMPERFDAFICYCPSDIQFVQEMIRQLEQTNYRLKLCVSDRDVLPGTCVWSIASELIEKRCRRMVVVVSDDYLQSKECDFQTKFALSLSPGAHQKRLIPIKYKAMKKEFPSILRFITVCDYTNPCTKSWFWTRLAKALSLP
Target sequence (Q9NR96 whole entry, looked up): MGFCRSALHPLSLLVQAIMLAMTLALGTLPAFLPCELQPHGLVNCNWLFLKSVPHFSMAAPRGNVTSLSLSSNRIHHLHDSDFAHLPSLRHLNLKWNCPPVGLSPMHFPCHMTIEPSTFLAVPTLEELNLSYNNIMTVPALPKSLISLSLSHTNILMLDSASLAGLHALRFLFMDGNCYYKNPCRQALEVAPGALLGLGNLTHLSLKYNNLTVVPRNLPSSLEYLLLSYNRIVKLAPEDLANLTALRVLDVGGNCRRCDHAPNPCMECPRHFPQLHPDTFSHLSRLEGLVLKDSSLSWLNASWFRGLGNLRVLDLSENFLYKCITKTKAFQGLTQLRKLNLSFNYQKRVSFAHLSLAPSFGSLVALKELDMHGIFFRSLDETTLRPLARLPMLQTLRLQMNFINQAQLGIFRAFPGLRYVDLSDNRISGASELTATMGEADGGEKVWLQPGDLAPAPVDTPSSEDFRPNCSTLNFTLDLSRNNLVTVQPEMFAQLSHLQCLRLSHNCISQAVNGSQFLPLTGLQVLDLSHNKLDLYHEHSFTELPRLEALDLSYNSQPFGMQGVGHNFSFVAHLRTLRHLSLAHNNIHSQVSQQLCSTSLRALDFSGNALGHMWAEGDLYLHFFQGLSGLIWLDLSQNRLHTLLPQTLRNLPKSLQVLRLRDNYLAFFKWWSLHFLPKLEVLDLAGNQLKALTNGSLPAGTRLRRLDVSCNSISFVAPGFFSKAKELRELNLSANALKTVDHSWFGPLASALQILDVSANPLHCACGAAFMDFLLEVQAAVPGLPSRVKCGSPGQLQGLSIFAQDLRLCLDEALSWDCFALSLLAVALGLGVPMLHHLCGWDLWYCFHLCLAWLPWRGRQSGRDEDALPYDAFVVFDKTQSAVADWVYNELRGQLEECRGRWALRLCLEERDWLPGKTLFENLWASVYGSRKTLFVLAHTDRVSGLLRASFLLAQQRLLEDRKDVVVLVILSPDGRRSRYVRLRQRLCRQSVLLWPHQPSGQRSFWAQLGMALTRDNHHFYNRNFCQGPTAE
NOD2 RIPK2 PPI: NOD2-RIPK2 binding disruptors in cells, primary screen, fluorescence, CHO cells, BLA complementation | Receptor-interacting serine/threonine-protein kinase 2 (Homo sapiens), O43353 | CCF4 ratio | inhibition, % at 4.98 µM | 360,000 compounds, 0.38% hits | AID 624267, 2012; in the data active means inhibition above about 21%;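 further: 0% = vehicle only and 100% = reference blocker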
TLR9-MyD88 conf: TLR9-MyD88 association inhibitors, retest, confirmation, cell-based, CHO, BLA complementation, fluorescence, triplicate; shares compounds with TLR9-MyD88 inh; CCF4 FRET ratio; inhibition, % at 4.98 µM; 680 compounds, 51% hits;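 active means mean inhibition across three repeats above about 21% taken from the earlier screen, limit read from the data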;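 further: blue over green emission ratio reports constitutive TLR9 MyD88 association via BLA complementation; 0% = DMSO vehicle wells and 100% = clavulanate BLA inhibitor wells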
BLA nonselective: beta-lactamase reporter inhibitors in CHO cells, artefact control for TLR9-MyD88 binding inhibitor project, cell-based, fluorescence; inhibition, % at 4.98 µM; CHO-BLA cells, CCF4 FRET ratio, BLA reporter; shares compounds with TLR9-MyD88 inh; AID 540251, 2011; 680 compounds, 7% hits;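 active means mean inhibition above a 50% cutoff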;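 further: counterscreen of TLR9-MyD88 hits on CMV-driven BLA in CHO-K1 cells; 0% = DMSO alone and 100% = clavulanate blocking BLA; higher means less blue over green ratio so more BLA blockade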
TLR9 CHO tox: CHO cell viability loss – luminescence, single concentration, cytotoxicity control for TLR9-MyD88 binding inhibitor project; shares compounds with TLR9-MyD88 inh; TLR9-MyD88 CHO cells cytotoxicity; inhibition, % at 4.98 µM; 680 compounds, 39% hits; AID 588336, 2011; in the data active means inhibition above about 11%
An asterisk follows results filed as active; . = not tested or not shown. This excerpt belongs to a sample that is enriched for hits.

SMILES	CHOP inhibitor	UPR XBP1 act	CHOP UPR activ	TLR4 MyD88 comp	TLR9-MyD88 inh	NOD2 RIPK2 PPI	TLR9-MyD88 conf	BLA nonselective	TLR9 CHO tox
CC(C)N(CCC(=O)c1ccc2ccccc2c1)Cc1ccccc1	-125	-10	25	.	21*	6	-3	-1	49*
O=Nc1c(O)n(Cc2cccc(C(F)(F)F)c2)c2ccccc12	38	-2	0	12	33*	13	9	9	2
CC(CCc1ccccc1)NC(=O)c1ccc(NC(=O)c2cccc(Br)c2)cc1 (configuration not stated)	32	5	2	-19	4	3	.	.	.
Cc1c(Cl)c([N+](=O)[O-])nn1CCCC(=O)Nc1sc2c(c1C#N)CCC2	1	-2	-1	2	23*	-10	-5	-1	-3
COc1ccccc1NS(=O)(=O)NC(=O)c1c(C)[nH]c2ccccc12	.	0	3	.	21*	-6	-2	-4	3
CC(C)(C)OC(=O)[C@H](Cc1ccccc1)NC(=O)c1[nH]cnc1C(=O)Nc1ccccc1F	.	.	.	.	-9	-3	.	.	.
Cn1c(CC(O)c2nc3ccccc3n2C)nc2ccccc21 (configuration not stated)	.	.	.	.	3	-12	.	.	.
CCCCCCSc1ccc(-c2nc3ccccn3c2NCCCC)cc1	.	1	11	.	6	0	.	.	.
CCOC(=O)Cn1c2ccc(OC)cc2c2nc3ccccc3nc21	35	1	-1	4	-5	0	.	.	.
CC(C)[C@H](CO)N(Cc1cccc(F)c1)c1nc(Nc2cccc(Cl)c2)c2ncn(C(C)C)c2n1	10	3	5	.	5	7	.	.	.
CCCCCC(=O)N1C[C@H](O)[C@@H](n2cc(C3CC3)nn2)C[C@@H]1c1ccc(OC)cc1	.	.	.	.	0	-5	.	.	.
CC(C)CNC(=O)C1(C)CCCN1Cc1ccc(OC(F)(F)F)cc1 (configuration not stated)	.	.	.	.	.	4	.	.	.
Cc1ccc(S(=O)(=O)c2ccc([N+](=O)[O-])o2)cc1	.	.	.	.	44*	93*	51*	19	99*
COc1ccc(N(C(=O)c2ccco2)S(=O)(=O)c2cccs2)cc1	39	12	-2	-1	1	-3	.	.	.
O=C(O)CCCN1C(=O)/C(=C\c2ccco2)SC1=S	60	.	.	3	-7	1	.	.	.
CC(C)(C)c1cc(NC(=O)c2c(F)cccc2Cl)n(-c2ccccc2)n1	.	-2	1	.	23*	1	3	4	1
CCc1ccc(OCC(=O)NC(NC(=S)Nc2ccccc2C)C(Cl)(Cl)Cl)cc1 (configuration not stated)	10	3	2	0	6	-3	.	.	.
O=S1(=O)CC(N2CCN(c3ccccn3)CC2)CN1Cc1ccccc1 (configuration not stated)	.	.	.	.	.	-4	.	.	.
CCCN(CCC)Cc1cc(=O)oc2cc(C)cc(C)c12	.	.	.	.	.	-19	.	.	.
COc1cc(CCNC2=CC(=O)c3ncccc3C2=O)ccc1O	.	.	.	.	-4	-1	.	.	.
CCC(=O)OCCNc1cc(Sc2nccn2C)c2nonc2c1[N+](=O)[O-]	109*	.	.	24	24*	15	69*	28	101*
Cc1ccc(N2C(=O)NC(NS(=O)(=O)c3ccc(C)cc3)(C(F)(F)F)C2=O)cc1 (configuration not stated)	.	-1	2	.	21*	-5	-2	-4	2
CN(CCc1ccccc1)C(C(=O)Nc1ccc2c(c1)OCCO2)c1ccnc2ccccc12 (configuration not stated)	.	.	.	.	.	1	.	.	.
CCOC(=O)/C(=N\Nc1cc(Cl)ccc1Cl)N1CC(C)OC(C)C1 (configuration not stated)	62	-3	20	.	1	-12	.	.	.
CC(C)Oc1ccc(C(=O)Nc2ccc(NC(=O)c3ccco3)c(Cl)c2)cc1	9	1	1	0	5	-4	.	.	.
SMILES	CHOP inhibitor	UPR XBP1 act	CHOP UPR activ	TLR4 MyD88 comp	TLR9-MyD88 inh	NOD2 RIPK2 PPI	TLR9-MyD88 conf	BLA nonselective	TLR9 CHO tox
C/C(=N/NS(=O)(=O)c1ccc(C)cc1)c1ccc(NC(=O)C(F)(F)F)cc1	-2	3	4	-6	22*	3	9	9	-1
CC(=O)Oc1ccc(N2C(=O)c3cccc4c([N+](=O)[O-])ccc(c34)C2=O)cc1	.	-8	29	.	23*	10	32*	43	85*
O=C(NCc1cccc(C(F)(F)F)c1)c1cccc2c1C(=O)c1ccc(N3CCC(Cc4ccccc4)CC3)cc1S2(=O)=O	.	-1	0	.	31*	20	45*	47	8
O=C(C1=NN(c2ccccc2)C2C(=O)N(c3ccc(Cl)cc3)C(=O)C12)c1ccccc1 (configuration not stated)	43	.	.	15	30*	15	25*	24	-1
CC1CCN(c2ccc3c(c2)S(=O)(=O)c2ccccc2C3=O)CC1	.	11	3	.	32*	19	22*	24	5
Cc1ccccc1S(=O)(=O)NC(=O)C1(C)CCN1C(=O)CC(c1ccccc1)c1ccccc1 (configuration not stated)	.	.	.	.	.	2	.	.	.
N=c1c2ccccc2nnn1-c1ccc(C(F)(F)F)cc1	-58	-2	2	-12	-3	0	.	.	.
Cc1[nH]n(-c2ccccc2)c(=O)c1C=NCC1CCCO1 (configuration not stated)	-4	-2	2	-6	26*	-4	4	-1	2
CC(=O)Nc1ccc(S(=O)(=O)NCCC(=O)OCC(=O)c2cccc(Br)c2)cc1	.	-3	0	.	-9	-5	.	.	.

Assay outcomes deposited in PubChem by several laboratories.
